ChEMBL document CHEMBL4699407, “Isoquinoline thiosemicarbazone displays potent anticancer activity with in vivo efficacy against aggressive leukemias” (RSC Med Chem, 2020)

Assays:
[1] = test system: MIA PaCa-2; experiment: Cytotoxicity against human MIA PaCa2 cells assessed as reduction in cell viability in presence of Cu2+ incubated for 72 hrs by cell titer-glo luminescent cell viability assay; assay type: functional, cell-based; conditions: MIA PaCa-2, 72 h
Procedure, shortened: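 Cells were grown in DMEM or RPMI with 10% FBS, without antibiotics, at 37 °C, 20% O2, 5% CO2. Adherent lines were seeded at 500 cells/well. Serially diluted compound was given with 20 μM Cu(II) (CuCl2) for 72 h; leukemia models received pre-formed 1:1 copper complex. ATP was read by CellTiter-Glo luminescence. IC50 is relative to DMSO-treated cells.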

[2] = test system: MIA PaCa-2; experiment: Cytotoxicity against human MIA PaCa2 cells assessed as reduction in cell viability 72 hrs by cell titer-glo luminescent cell viability assay; assay type: functional
Procedure, shortened: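 MIAPACA2 cells in conventional medium without copper supplement got serially diluted compound for 72 h. ATP content was read by CellTiter-Glo, and IC90 (90% proliferation inhibition vs DMSO control) was calculated.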

Row | SMILES | IC90 [1] | IC90 [2]
1 | CNc1cccc2c(/C=N/NC(N)=S)nccc12 | 5.33 µM | 
2 | CNC(=S)N/N=C/c1nccc2cc(F)ccc12 | 0.233 µM | 
3 | NC(=S)N/N=C/c1ncc(F)c2ccccc12 | 2.06 µM | 
4 | CNC(=S)N/N=C/c1nccc2ccccc12 | 0.331 µM | 
5 | CNC(=S)N/N=C/c1ncc(F)c2ccccc12 | 0.114 µM | 
6 | CNc1cccc2c(C=NNC(=S)N(C)C)ncc(F)c12 | 0.0423 µM | 0.327 µM
7 | CN(C)C(=S)NN=Cc1ncc(F)c2ccccc12 | 0.0266 µM | 0.274 µM
8 | NC(=S)N/N=C/c1nccc2ccccc12 | 2.21 µM | 
9 | CNc1c(F)ccc2c(C=NNC(=S)N(C)C)nccc12 | 0.0384 µM | 0.272 µM
10 | CN(C)C(=S)NN=Cc1nccc2ccccc12 | 0.0737 µM | 29.6 µM
11 | CNC(=S)NN=Cc1nccc2c(N)cccc12 | 7.08 µM | 11.2 µM
12 | NC(=S)N/N=C/c1nccc2cc(F)ccc12 | 2.04 µM | 
13 | NC(=S)N/N=C/c1nccc2c(N)cccc12 | 71.1 µM | 
14 | CNC(=S)NN=Cc1nccc2c(NC)cccc12 | 0.607 µM | 4.24 µM
